Experimental data reported in ChEMBL document CHEMBL1177700, “Discovery of bishomo(hetero)arylpiperazines as novel multifunctional ligands targeting dopamine D(3) and serotonin 5-HT(1A) and 5-HT(2A) receptors” (J Med Chem, 2010).
Activity calls are given as the source filed them. The calls are words filed in the database; no cut-off is given here.

Legend:
[1] = Partition coefficient, log P of the compound; type: physicochemical; details: octanol/water
[2] = molecular target: 5-hydroxytryptamine receptor 2A (Rattus norvegicus, UniProt P14842); experiment: Displacement of [3H]ketanserin from 5HT2A receptor in CRL:CD(SD)BR-COBS rat cortex by scintillation spectrometry
Chain of 5-hydroxytryptamine receptor 2A (P14842 whole entry): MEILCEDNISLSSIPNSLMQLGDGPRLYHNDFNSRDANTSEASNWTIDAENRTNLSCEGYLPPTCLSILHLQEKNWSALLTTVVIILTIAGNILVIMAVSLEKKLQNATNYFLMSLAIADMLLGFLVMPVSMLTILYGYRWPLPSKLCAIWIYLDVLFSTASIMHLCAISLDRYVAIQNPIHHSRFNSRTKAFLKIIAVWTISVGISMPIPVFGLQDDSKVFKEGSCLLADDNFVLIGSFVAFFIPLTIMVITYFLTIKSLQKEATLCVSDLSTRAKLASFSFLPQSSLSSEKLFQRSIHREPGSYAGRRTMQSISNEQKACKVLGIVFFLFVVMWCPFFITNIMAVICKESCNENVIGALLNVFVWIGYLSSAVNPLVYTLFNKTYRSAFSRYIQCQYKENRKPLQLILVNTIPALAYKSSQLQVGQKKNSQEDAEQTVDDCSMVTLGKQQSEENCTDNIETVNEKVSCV

[3] = Tmax in NMRI mouse at 3 mg/kg, ip; type: ADME, organism-based; set-up: dose 3 mg/kg, route intraperitoneal; details: in vivo
Summary of the method: (§1)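 Mice received a single 3 mg/kg ip dose, and plasma concentrations were measured over time. […] Cmax, Tmax and T1/2 were taken from the plasma level profiles.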

[4] = Displacement of [3H]mesulergine from 5HT2C receptor in CRL:(HA) BR albino guinea pig cortex by scintillation spectrometry; set-up: species or system Cavia porcellus
Summary of the method: (§2)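 Radioligand displacement binding gave Ki (nM). Each value is the mean of three determinations, with SD within 10% of the mean.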

D(1A) dopamine receptor = D(1A) dopamine receptor (Rattus norvegicus, UniProt P18901); experiment: Displacement of [3H]SCH23390 from dopamine D1 receptor in CRL:CD(SD)BR-COBS rat striatum by scintillation spectrometry
Chain of D(1A) dopamine receptor (P18901 whole entry): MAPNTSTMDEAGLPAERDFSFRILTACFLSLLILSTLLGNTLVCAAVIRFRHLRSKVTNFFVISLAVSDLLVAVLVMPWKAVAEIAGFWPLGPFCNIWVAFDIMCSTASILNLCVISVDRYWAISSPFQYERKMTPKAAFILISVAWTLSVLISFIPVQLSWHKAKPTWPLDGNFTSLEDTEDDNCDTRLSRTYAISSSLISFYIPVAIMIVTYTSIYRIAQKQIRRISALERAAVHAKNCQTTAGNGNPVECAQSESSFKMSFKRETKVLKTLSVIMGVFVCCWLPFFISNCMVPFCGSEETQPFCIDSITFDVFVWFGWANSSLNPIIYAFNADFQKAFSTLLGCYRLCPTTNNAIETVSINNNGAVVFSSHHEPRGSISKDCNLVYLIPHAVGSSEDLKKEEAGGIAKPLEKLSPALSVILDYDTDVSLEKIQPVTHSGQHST

Mus musculus [5] = experiment: Antipsychotic activity in NMRI mouse assessed as reduction in MK-801-induced locomotor activity at 10 mg/kg, ip administered 30 mins prior to testing measured for 60 mins; type: functional; details: route intraperitoneal
D(2) dopamine receptor = D(2) dopamine receptor (Rattus norvegicus, UniProt P61169); experiment: Displacement of [3H]spiperone from dopamine D2 receptor in CRL:CD(SD)BR-COBS rat striatum by scintillation spectrometry
Chain of D(2) dopamine receptor (P61169 whole entry): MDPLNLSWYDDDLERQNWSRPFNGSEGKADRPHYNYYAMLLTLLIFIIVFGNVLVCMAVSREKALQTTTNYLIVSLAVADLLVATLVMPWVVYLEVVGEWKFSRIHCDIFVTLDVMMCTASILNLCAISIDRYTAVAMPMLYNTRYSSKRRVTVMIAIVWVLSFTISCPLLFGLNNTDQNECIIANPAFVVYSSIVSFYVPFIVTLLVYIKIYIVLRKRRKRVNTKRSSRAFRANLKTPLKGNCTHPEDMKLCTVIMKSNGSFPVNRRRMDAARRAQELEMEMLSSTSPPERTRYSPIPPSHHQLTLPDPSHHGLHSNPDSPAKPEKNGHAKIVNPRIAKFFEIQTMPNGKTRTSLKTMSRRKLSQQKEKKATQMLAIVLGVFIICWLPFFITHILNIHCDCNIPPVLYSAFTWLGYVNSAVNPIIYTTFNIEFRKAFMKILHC

[6] = Half life in NMRI mouse at 3 mg/kg, ip; type: ADME, organism-based; set-up: dose 3 mg/kg, route intraperitoneal; details: in vivo; summary of the method: as §1
Mus musculus [7] = experiment: Antipsychotic activity in NMRI mouse assessed as inhibition of PCP-induced locomotor activity at 3 mg/kg, ip administered 30 mins prior to testing measured for 60 mins; type: functional, organism-based; set-up: dose 3 mg/kg
[8] = Cmax in NMRI mouse at 3 mg/kg, ip; type: ADME, organism-based; set-up: dose 3 mg/kg, route intraperitoneal; details: in vivo; summary of the method: as §1
[9] = Lipophilicity, log D at pH 7.4; type: physicochemical; details: buffer
[10] = molecular target: T1, 5-hydroxytryptamine receptor 1A (Rattus norvegicus, UniProt P19327); experiment: Displacement of [3H]8OH-DPAT from 5HT1A receptor in rat CRL:CD(SD)BR-COBS hippocampus by scintillation spectrometry; type: tissue-based; summary of the method: as §2
T1 sequence (P19327 whole entry): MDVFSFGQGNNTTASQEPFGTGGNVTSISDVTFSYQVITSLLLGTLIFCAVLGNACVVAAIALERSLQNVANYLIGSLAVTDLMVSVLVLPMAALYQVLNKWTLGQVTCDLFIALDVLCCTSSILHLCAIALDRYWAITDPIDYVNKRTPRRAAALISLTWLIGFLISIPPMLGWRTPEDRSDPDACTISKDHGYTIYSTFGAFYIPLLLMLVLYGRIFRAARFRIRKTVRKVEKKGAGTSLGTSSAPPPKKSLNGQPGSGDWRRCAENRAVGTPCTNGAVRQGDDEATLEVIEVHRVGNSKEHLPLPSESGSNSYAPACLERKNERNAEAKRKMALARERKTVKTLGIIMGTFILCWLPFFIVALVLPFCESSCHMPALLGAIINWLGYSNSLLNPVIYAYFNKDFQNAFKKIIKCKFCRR

[11] = AUC (0 to 6 hrs) in NMRI mouse at 3 mg/kg, ip; type: ADME, organism-based; set-up: time < 6 hr, dose 3 mg/kg, route intraperitoneal; details: plasma; summary of the method: as §1
Mus musculus [12] = experiment: Antipsychotic activity in NMRI mouse assessed as reduction of PCP-induced locomotor activity at 10 mg/kg, ip administered 30 mins prior to testing measured for 60 mins; type: functional, organism-based; set-up: dose 10 mg/kg
Mus musculus [13] = experiment: Antipsychotic activity in NMRI mouse assessed as reduction in spontaneous exploratory locomotor activity at 30 mg/kg, ip administered 30 mins prior to testing measured for 60 mins; type: functional; details: route intraperitoneal
[14] = molecular target: Voltage-gated inwardly rectifying potassium channel KCNH2 (Homo sapiens, UniProt Q12809); experiment: Binding affinity to human ERG expressed in HEK293 cells; type: cell-based
Chain of Voltage-gated inwardly rectifying potassium channel KCNH2 (Q12809 whole entry): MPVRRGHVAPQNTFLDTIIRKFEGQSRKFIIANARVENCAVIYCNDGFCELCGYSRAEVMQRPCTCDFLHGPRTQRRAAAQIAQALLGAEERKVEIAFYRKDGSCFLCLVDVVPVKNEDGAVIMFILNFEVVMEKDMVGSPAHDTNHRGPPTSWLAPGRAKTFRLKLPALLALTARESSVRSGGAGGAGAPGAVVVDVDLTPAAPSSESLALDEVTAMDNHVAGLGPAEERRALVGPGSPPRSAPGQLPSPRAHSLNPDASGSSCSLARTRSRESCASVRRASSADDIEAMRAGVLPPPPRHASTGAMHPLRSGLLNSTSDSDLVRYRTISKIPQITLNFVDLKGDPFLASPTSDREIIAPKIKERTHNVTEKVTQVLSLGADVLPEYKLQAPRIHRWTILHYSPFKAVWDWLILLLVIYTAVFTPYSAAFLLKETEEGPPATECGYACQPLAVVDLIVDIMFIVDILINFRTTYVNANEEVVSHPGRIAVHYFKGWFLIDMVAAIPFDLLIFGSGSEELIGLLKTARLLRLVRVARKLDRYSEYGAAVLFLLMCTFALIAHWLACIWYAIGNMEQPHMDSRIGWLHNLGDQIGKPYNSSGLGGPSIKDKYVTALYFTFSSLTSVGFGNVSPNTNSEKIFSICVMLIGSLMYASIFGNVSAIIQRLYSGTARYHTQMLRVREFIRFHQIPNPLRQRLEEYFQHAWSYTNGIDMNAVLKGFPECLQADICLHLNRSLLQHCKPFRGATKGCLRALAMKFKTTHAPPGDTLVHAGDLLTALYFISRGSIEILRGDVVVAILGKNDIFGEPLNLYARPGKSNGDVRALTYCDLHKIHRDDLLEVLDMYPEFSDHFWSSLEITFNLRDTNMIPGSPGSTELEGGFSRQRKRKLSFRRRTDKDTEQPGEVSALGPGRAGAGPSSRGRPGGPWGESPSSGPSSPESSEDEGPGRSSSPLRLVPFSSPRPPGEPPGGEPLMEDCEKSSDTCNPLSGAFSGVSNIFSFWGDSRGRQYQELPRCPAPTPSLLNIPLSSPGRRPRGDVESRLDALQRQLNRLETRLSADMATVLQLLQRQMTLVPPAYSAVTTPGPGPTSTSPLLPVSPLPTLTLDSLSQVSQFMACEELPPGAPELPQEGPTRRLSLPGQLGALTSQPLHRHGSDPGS

Mus musculus [15] = experiment: Antipsychotic activity in NMRI mouse assessed as increase of spontaneous exploratory locomotor activity at 1 mg/kg, ip administered 30 mins prior to testing measured for 60 mins; type: functional
Mus musculus [16] = experiment: Antipsychotic activity in NMRI mouse assessed as increase of methamphetamine-induced locomotor activity at 0.3 mg/kg, ip administered 30 mins prior to testing measured for 60 mins; type: functional, organism-based; set-up: dose 0.3 mg/kg
Mus musculus [17] = experiment: Antipsychotic activity in NMRI mouse assessed as reduction in spontaneous exploratory locomotor activity at 10 mg/kg, ip administered 30 mins prior to testing measured for 60 mins; type: functional; details: route intraperitoneal
Mus musculus [18] = experiment: Antipsychotic activity in NMRI mouse assessed as reduction in methamphetamine-induced locomotor activity at > 30 mg/kg, ip administered 30 mins prior to testing measured for 60 mins; type: functional; details: route intraperitoneal
Mus musculus [19] = experiment: Antipsychotic activity in NMRI mouse assessed as reduction in MK-801-induced locomotor activity at 30 mg/kg, ip administered 30 mins prior to testing measured for 60 mins; type: functional; details: route intraperitoneal
Mus musculus [20] = experiment: Antipsychotic activity in ip dosed NMRI mouse assessed as reduction in spontaneous exploratory locomotor activity administered 30 mins prior to testing measured for 60 mins; type: functional
Mus musculus [21] = experiment: Antipsychotic activity in ip dosed NMRI mouse assessed as reduction in methamphetamine-induced locomotor activity administered 30 mins prior to testing measured for 60 mins; type: functional
Summary of the method: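 Mice were made hyperactive by methamphetamine pretreatment, then dosed with the compound. Read-out was locomotor hypermotility. Doses ranged from 0.3 to 30 mg/kg.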

Mus musculus [22] = experiment: Antipsychotic activity in NMRI mouse assessed as increase of MK-801-induced locomotor activity at 1 mg/kg, ip administered 30 mins prior to testing measured for 60 mins; type: functional, organism-based; set-up: dose 1 mg/kg

Cc1cccc(N2CCN(CCCCCCN3CCN(c4ccccc4)CC3)CC2)n1
logP [1]: 3.99
Ki [2]: 25 nM
Tmax [3]: 18 min
Ki [4]: 309 nM
Ki (D(1A) dopamine receptor): > 1000 nM
Activity (Mus musculus [5]): 10 mg/kg
Ki (D(2) dopamine receptor): 24 nM
half-life [6]: 150 min
Activity (Mus musculus [7]): Active
Cmax [8]: 121 ng/mL
logD [9]: 1.89
Ki [10]: 8 nM
AUC(0-t) at 6 h [11]: 362 ng·h/mL
Activity (Mus musculus [12]): Active
Activity (Mus musculus [13]): 30 mg/kg

c1ccc(N2CCN(CCCCCCN3CCN(c4ccccn4)CC3)CC2)nc1
logP [1]: 3.39
Ki [2]: 45 nM
Tmax [3]: 60 min
Ki [4]: > 1000 nM
Ki (D(1A) dopamine receptor): > 1000 nM
Ki (D(2) dopamine receptor): 159 nM
Activity (Mus musculus [7]): Active
Cmax [8]: 26 ng/mL
logD [9]: 1.33
Ki [10]: 16 nM
AUC(0-t) at 6 h [11]: 84 ng·h/mL
Activity (Mus musculus [12]): Active
Ki [14]: > 10000 nM
Activity (Mus musculus [13]): 30 mg/kg

COc1cccc(N2CCN(CCCCCCN3CCN(c4cccc(Cl)c4)CC3)CC2)c1
logP [1]: 4.7
Ki [2]: 7 nM
Ki [4]: 92 nM
Ki (D(1A) dopamine receptor): > 1000 nM
Ki (D(2) dopamine receptor): 4 nM
logD [9]: 3.89
Ki [10]: 1 nM
Ki [14]: 1200 nM

Cc1cccc(N2CCN(CCCCCCN3CCN(c4ccnc5ccccc45)CC3)CC2)c1
logP [1]: 6.23
logD [9]: 3.67
Ki [14]: 900 nM

Cc1cccc(N2CCN(CCCCCCN3CCN(c4ccccn4)CC3)CC2)c1
logP [1]: 4.23
Ki [2]: 10 nM
Ki [4]: 150 nM
Ki (D(1A) dopamine receptor): > 1000 nM
Ki (D(2) dopamine receptor): 44 nM
Activity (Mus musculus [7]): Active
logD [9]: 2.72
Ki [10]: 2 nM
Activity (Mus musculus [12]): Active
Ki [14]: 8700 nM
Activity (Mus musculus [15]): inactive
Activity (Mus musculus [16]): Active

COc1cccc(N2CCN(CCCCCCN3CCN(c4cccc(OC)c4)CC3)CC2)c1
logP [1]: 4.19
Ki [2]: 28 nM
Ki [4]: 303 nM
Ki (D(1A) dopamine receptor): > 1000 nM
Ki (D(2) dopamine receptor): 27 nM
logD [9]: 3.25
Ki [10]: 8 nM
Ki [14]: 2400 nM

c1ccc(N2CCN(CCCCCCN3CCN(c4ccccc4)CC3)CC2)cc1
logP [1]: 3.83
Ki [2]: 31 nM
Tmax [3]: 30 min
Ki [4]: > 1000 nM
Ki (D(1A) dopamine receptor): > 1000 nM
Activity (Mus musculus [17]): 10 mg/kg
Activity (Mus musculus [18]): >30 mg/kg
Ki (D(2) dopamine receptor): 1 nM
Activity (Mus musculus [7]): Active
Cmax [8]: 71 ng/mL
logD [9]: 2.96
Ki [10]: 3 nM
AUC(0-t) at 6 h [11]: 198 ng·h/mL
Activity (Mus musculus [12]): Active
Ki [14]: 8000 nM

c1ccc(N2CCN(CCCCCCN3CCN(c4ccccn4)CC3)CC2)cc1
logP [1]: 3.61
Ki [2]: 39 nM
Tmax [3]: 60 min
Activity (Mus musculus [19]): 30 mg/kg
Ki [4]: > 1000 nM
Ki (D(1A) dopamine receptor): > 1000 nM
Activity (Mus musculus [17]): 10 mg/kg
Ki (D(2) dopamine receptor): 34 nM
Activity (Mus musculus [7]): Active
Cmax [8]: 50 ng/mL
logD [9]: 2.14
Ki [10]: 30 nM
AUC(0-t) at 6 h [11]: 58 ng·h/mL
Activity (Mus musculus [12]): Active
Ki [14]: 13000 nM

CN1CCN(C2=Nc3cc(Cl)ccc3Nc3ccccc32)CC1 [CLOZAPINE]
Activity (Mus musculus [7]): Active
ED50 (Mus musculus [20]): 2.4 mg/kg
ED50 (Mus musculus [21]): 2.5 mg/kg
Activity (Mus musculus [12]): Active

Clc1cccc(N2CCN(CCCCCCN3CCN(c4cccc(Cl)c4)CC3)CC2)c1
logP [1]: 5.35
Ki [2]: 98 nM
Ki [4]: 504 nM
Ki (D(1A) dopamine receptor): > 1000 nM
Ki (D(2) dopamine receptor): 11 nM
logD [9]: 4.58
Ki [10]: 16 nM
Ki [14]: 300 nM

Cc1cccc(N2CCN(CCCCNC(=O)c3cc4ccccc4o3)CC2)c1
Tmax [3]: 30 min
Ki [4]: 206 nM
Ki (D(1A) dopamine receptor): 263 nM
Ki (D(2) dopamine receptor): 4.5 nM
Activity (Mus musculus [7]): Active
Cmax [8]: 155 ng/mL
AUC(0-t) at 6 h [11]: 128 ng·h/mL
Activity (Mus musculus [12]): Active

Cc1cccc(N2CCN(CCCCCCN3CCN(c4ccccc4)CC3)CC2)c1
logP [1]: 4.45
Ki [2]: 10 nM
Tmax [3]: 30 min
Ki [4]: 182 nM
Ki (D(1A) dopamine receptor): > 1000 nM
Ki (D(2) dopamine receptor): 20 nM
Activity (Mus musculus [7]): Active
Cmax [8]: 41 ng/mL
logD [9]: 3.53
Ki [10]: 19 nM
AUC(0-t) at 6 h [11]: 147 ng·h/mL
Activity (Mus musculus [12]): Active
Ki [14]: 3800 nM
Activity (Mus musculus [13]): 30 mg/kg

O=C(CCCN1CCC(O)(c2ccc(Cl)cc2)CC1)c1ccc(F)cc1 [HALOPERIDOL]
Activity (Mus musculus [7]): Active
ED50 (Mus musculus [20]): 0.08 mg/kg
Activity (Mus musculus [12]): Active

c1ccc(N2CCN(CCCCCCN3CCN(c4ccnc5ccccc45)CC3)CC2)cc1
logP [1]: 5.61
Ki [2]: 34 nM
Ki [4]: > 1000 nM
Ki (D(1A) dopamine receptor): > 1000 nM
Ki (D(2) dopamine receptor): 41 nM
logD [9]: 3.1
Ki [10]: 49 nM
Ki [14]: 3800 nM

Cc1cccc(N2CCN(CCCCCCN3CCN(c4cccc(C)n4)CC3)CC2)c1
logP [1]: 4.62
Ki [2]: 6 nM
Tmax [3]: 120 min
Ki [4]: 68 nM
Ki (D(1A) dopamine receptor): > 1000 nM
Ki (D(2) dopamine receptor): 33 nM
Activity (Mus musculus [7]): Active
Activity (Mus musculus [22]): Active
Cmax [8]: 58 ng/mL
logD [9]: 2.46
Ki [10]: 11 nM
AUC(0-t) at 6 h [11]: 243 ng·h/mL
Activity (Mus musculus [12]): Active

O=C1CCc2ccc(OCCCCN3CCN(c4cccc(Cl)c4Cl)CC3)cc2N1 [ARIPIPRAZOLE]
Activity (Mus musculus [7]): Active
ED50 (Mus musculus [20]): 2.5 mg/kg
Activity (Mus musculus [12]): Active

Cc1cccc(N2CCN(CCCCCCN3CCN(c4cccc(C)c4)CC3)CC2)c1
logP [1]: 5
Ki [2]: 20 nM
Ki [4]: 120 nM
Ki (D(1A) dopamine receptor): > 1000 nM
Ki (D(2) dopamine receptor): 70 nM
logD [9]: 4.03
Ki [10]: 48 nM
Ki [14]: 2200 nM
